From ChEMBL document CHEMBL1122869, “Substituted benzamides with conformationally restricted side chains. 1. Quinolizidine derivatives as selective gastric prokinetic agents” (1985)

What was measured:
Rattus norvegicus [1] = experiment: Tested for stimulation of intragastric pressure in rat on sc administration; range 1-50 mg/kg; format: functional
Summary of the method: (§1)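 Male Wistar rats (200-500 g) with chronic gastric fistula, fasted overnight and restrained in Bollman cages. Only animals with basal motility <4 mmHg mean amplitude were used. Pressure waves were recorded via the fistula through a transducer over four 10-min periods before and after sc dosing, and the mean motility index was derived from them. Usually four groups of 10 rats received graded doses or vehicle.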

Mus musculus = experiment: Tested for anti-apomorphine climbing activity in mouse on sc administration
Rattus norvegicus [2] = experiment: Tested for stimulation of intragastric pressure in rat on sc administration; range 1-10 mg/kg; format: functional; summary of the method: as §1
Rattus norvegicus [3] = experiment: Tested for stimulation of intragastric pressure in rat on sc administration; format: functional; summary of the method: as §1
Rattus norvegicus [4] = experiment: Tested for stimulation of intragastric pressure in ra0t on sc administration; range 1-50 mg/kg
[5] = Rattus norvegicus, read-out: ED50
[6] = Mus musculus, sc, read-out: ED50

Q: With `COc1cc(N)c(Cl)cc1C(=O)NC1CCCN2CCCCC12` (stereo in doubt; 2a) as the compound, how does the ED50 (Rattus norvegicus [1]) read?
A: 1 mg/kg

Q: And the ED50 (Mus musculus)?
A: >50 mg/kg

Q: What does the source list for `COc1cc(N)c(Cl)cc1C(=O)NC1CCC2CCCCN2C1` (stereo in doubt; form 1)?
A: ED50 (Rattus norvegicus [2]): 1 mg/kg; ED50 (Mus musculus): 10 mg/kg

Q: `COc1cc(N)c(Cl)cc1C(=O)NC1CCN2CCCCC2C1` (stereo in doubt; 2e) was tested. Which ED50 (Rattus norvegicus [3]) did it give?
A: 4 mg/kg

Q: What about the ED50 (Mus musculus) of the same compound?
A: 7 mg/kg

Q: With `COc1cc(N)c(Cl)cc1C(=O)NC1CCCN2CCCCC12` (stereo in doubt; 2b) as the compound, how does the ED50 (Rattus norvegicus [1]; [5]) read?
A: > 50 mg/kg

Q: And the ED50 (Mus musculus)?
A: 0.4 mg/kg

Q: Which results are given for `COc1cc(N)c(Cl)cc1C(=O)NC1CCC2CCCCN2C1` (stereo in doubt; 2c)?
A: ED50 (Rattus norvegicus [1]; [5]): 1 mg/kg; ED50 (Mus musculus): 12 mg/kg

Q: How did the ED50 (Rattus norvegicus [3]) turn out when `COc1cc(N)c(Cl)cc1C(=O)NC1CCN2C(C)CCCC2C1` (stereo in doubt; form 2) [BRL-20627] was run?
A: 0.8 mg/kg

Q: What about the ED50 (Mus musculus) of the same compound?
A: 25 mg/kg

Q: Which ED50 (Rattus norvegicus [3]) does the source give for `CCN(CC)CCNC(=O)c1cc(Cl)c(N)cc1OC` [METOCLOPRAMIDE] here?
A: 1 mg/kg

Q: And the ED50 (Rattus norvegicus [3]; [5])?
A: 1 mg/kg

Q: What about the ED50 (Mus musculus) of the same compound?
A: 0.75 mg/kg

Q: And the ED50 (Mus musculus; [6])?
A: 0.75 mg/kg

Q: `COc1cc(N)c(Cl)cc1C(=O)NC1CCC2CCCCN2C1` (stereo in doubt; form 2) was tested. Which ED50 (Rattus norvegicus [2]; [5]) did it give?
A: 1 mg/kg

Q: What about the ED50 (Mus musculus; [6]) of the same compound?
A: 10 mg/kg

Q: `COc1cc(N)c(Cl)cc1C(=O)NC1CCN2C(C)CCCC2C1` (configuration not stated) [BRL-20627] was tested. Which ED50 (Rattus norvegicus [1]) did it give?
A: 1 mg/kg

Q: For `COc1cc(N)c(Cl)cc1C(=O)NC1CCC2CCCCN2C1` (configuration not stated), which ED50 (Rattus norvegicus [1]) is on record?
A: 1 mg/kg

Q: Which results are given for `COc1cc(N)c(Cl)cc1C(=O)NC1CCN2C(C)CCCC2C1` (stereo in doubt; form 1) [BRL-20627]?
A: ED50 (Rattus norvegicus [3]; [5]): 0.8 mg/kg; ED50 (Mus musculus; [6]): 25 mg/kg

Q: Which ED50 (Rattus norvegicus [4]) does the source give for `COc1cc(N)c(Cl)cc1C(=O)NC1CCCN2CCCCC12` (configuration not stated) here?
A: 1 mg/kg

Q: With `COc1cc(N)c(Cl)cc1C(=O)NC1CCN2C(C)CCCC2C1` (stereo in doubt; 2f) [BRL-20627] as the compound, how does the ED50 (Rattus norvegicus [1]; [5]) read?
A: 1 mg/kg

Q: What about the ED50 (Mus musculus) of the same compound?
A: >50 mg/kg

Q: How did the ED50 (Rattus norvegicus [3]) turn out when `COc1cc(N)c(Cl)cc1C(=O)NC1CCN2CCCCC2C1` (stereo in doubt; 2g) was run?
A: 0.8 mg/kg

Q: What about the ED50 (Mus musculus) of the same compound?
A: 25 mg/kg
